In general, pEC50 refers to the EC50 on a negative log10 scale, so that one unit is a factor of ten.

pEC50: −log10 of the molar value.

Assay [1] addresses T1, Glutamate receptor 4 (Homo sapiens, UniProt P48058). The experiment in a line: Potentiation of responses mediated by 100 uM L-glutamate in transfected HEK293 cells expressing human homomeric iGluR4 flip receptors. The assay is classed as functional, cell-based. In short, it runs like this: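 Calcium influx was measured in confluent HEK293 cells stably expressing human homomeric iGluR4 flip, loaded 60 min with 20 µM Fluo3-AM in HEPES buffer (pH 7.1-7.3, 5 mM Ca2+). Compound at several concentrations preceded 100 µM glutamate by 5 min. Fluorescence was read before and 3 min after glutamate. Responses were scaled to 100 µM cyclothiazide, and EC50 was taken as the mean of at least three experiments.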

The target of assay [2] is T1, Glutamate receptor 4. The experiment in a line: % potentiation of responses mediated by 100 uM L-glutamate in human transfected HEK293 cells expressing homomeric iGluR4 flip receptors at a dose of 3 uM. The assay is classed as functional, cell-based. In short, it runs like this: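 HEK293 cells stably expressing human iGluR4 flip, as confluent monolayers, loaded 60 min with 20 µM Fluo3-AM in HEPES-buffered saline (5 mM CaCl2, pH 7.1-7.3), then washed. Compound was added 5 min before 100 µM glutamate. Fluorescence was read just before glutamate and 3 min after. Potentiation at 3 µM, the highest dose tested, was expressed relative to 100 µM cyclothiazide (n = 1).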

T1 sequence (P48058 whole entry): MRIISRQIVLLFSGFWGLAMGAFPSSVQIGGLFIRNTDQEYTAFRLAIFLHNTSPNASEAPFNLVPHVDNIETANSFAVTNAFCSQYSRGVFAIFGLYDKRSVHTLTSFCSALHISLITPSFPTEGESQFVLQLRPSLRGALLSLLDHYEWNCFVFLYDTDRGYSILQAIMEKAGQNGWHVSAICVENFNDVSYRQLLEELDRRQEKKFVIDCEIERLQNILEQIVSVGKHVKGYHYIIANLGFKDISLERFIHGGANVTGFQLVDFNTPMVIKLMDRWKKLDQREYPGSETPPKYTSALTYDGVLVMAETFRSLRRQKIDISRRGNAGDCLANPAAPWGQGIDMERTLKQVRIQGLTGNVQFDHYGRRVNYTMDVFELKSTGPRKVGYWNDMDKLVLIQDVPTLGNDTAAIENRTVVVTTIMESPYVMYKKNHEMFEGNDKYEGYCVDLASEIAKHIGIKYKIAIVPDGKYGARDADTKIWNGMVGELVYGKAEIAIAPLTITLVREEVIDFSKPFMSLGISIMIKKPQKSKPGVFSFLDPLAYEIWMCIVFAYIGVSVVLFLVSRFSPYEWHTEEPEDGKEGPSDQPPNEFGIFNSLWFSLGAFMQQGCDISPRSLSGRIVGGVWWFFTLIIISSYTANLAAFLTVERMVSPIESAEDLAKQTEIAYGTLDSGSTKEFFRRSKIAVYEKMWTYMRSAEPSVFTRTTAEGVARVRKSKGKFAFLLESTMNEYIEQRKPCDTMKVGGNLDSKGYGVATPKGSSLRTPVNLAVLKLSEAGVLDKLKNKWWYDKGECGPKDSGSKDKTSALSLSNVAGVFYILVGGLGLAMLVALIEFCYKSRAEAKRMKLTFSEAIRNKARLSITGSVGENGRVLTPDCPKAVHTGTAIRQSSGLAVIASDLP

For the compound `CC(C)S(=O)(=O)N[C@@H]1CCC[C@@H]1c1ccc(Br)cc1` (racemic), the pEC50 in assay [1] is 6.83. Still for that read-out and setting: for `CC(C)S(=O)(=O)N[C@H]1CCC[C@@H]1c1ccc(I)cc1` (racemic) the value was 7.03; for `CC(C)S(=O)(=O)N[C@@H]1CCC[C@@H]1c1ccccc1`, 5.76; for `CC(C)S(=O)(=O)N[C@@H]1CCC[C@@H]1c1ccc(F)c(F)c1` (racemic), 5.96. In the case of `CC(C)S(=O)(=O)N[C@@H]1CCC[C@@H]1c1ccc(Cl)cc1` (racemic), the pEC50 in assay [1] is 6.61.

Consider `CC(C)S(=O)(=O)N[C@@H]1CCC[C@H]1c1ccc(Br)cc1`, for which the Potentiation in assay [2] turned out to be 2%. Consider `CC(C)S(=O)(=O)N[C@@H]1CCC[C@@H]1c1ccc(I)cc1`, for which, in assay [1], the pEC50 was 7.65. With `CC(C)S(=O)(=O)N[C@H]1CCC[C@@H]1c1ccc(I)cc1`, the pEC50 in assay [1] is 7.48. Take `CC(CNS(=O)(=O)C(C)C)c1ccc(Br)cc1` (racemic): the Potentiation in assay [2] is 26%. With `CC(C)S(=O)(=O)N[C@@H]1CCC[C@@H]1c1cccc(F)c1` (racemic), the pEC50 in assay [1] was 6.21. With `CC(C)S(=O)(=O)N[C@@H]1CCC[C@@H]1c1cc(F)cc(F)c1`, the pEC50 in assay [1] is 6.93. On to `CC(C)S(=O)(=O)N[C@H]1CCC[C@H]1c1cc(F)cc(F)c1`, for which, in assay [2], the Potentiation is 5%. On the same count and under the same terms, for `CC(C)S(=O)(=O)N[C@@H]1CCC[C@H]1c1ccccc1` the value was 6%. In the case of `Cc1ccc([C@H]2CCC[C@H]2NS(=O)(=O)C(C)C)cc1` (racemic), the pEC50 in assay [1] is 6.36. As for `CC(CNS(=O)(=O)C(C)C)c1ccccc1` (racemic), in assay [2], the Potentiation turned out to be 0%. With `CC(C)S(=O)(=O)N[C@H]1CCC[C@@H]1c1ccc(Br)cc1`, in assay [1], the pEC50 is 7.09.

`CC(C)S(=O)(=O)N[C@H]1CCC[C@@H]1c1ccc(Br)cc1` (racemic): the pEC50 in assay [1] was 6.89. `CC(C)S(=O)(=O)N[C@@H]1CCC[C@H]1c1ccc(I)cc1`: in assay [2], the Potentiation is 12%. Consider `CC(C)S(=O)(=O)N[C@H]1CCC[C@H]1c1ccccc1`, for which the Potentiation in assay [2] was 2%. In the case of `CC(C)S(=O)(=O)N[C@H]1CCC[C@@H]1c1ccccc1`, in assay [1], the pEC50 was 6.26. On to `CC(C)S(=O)(=O)N[C@H]1CCC[C@H]1c1ccc(Br)cc1`, for which, in assay [2], the Potentiation was found to be 27%. On the same count and under the same terms, for `CC(C)S(=O)(=O)N[C@H]1CCC[C@H]1c1ccc(C#N)cc1` the value was 17%. Turning to `CC(C)S(=O)(=O)N[C@@H]1CCC[C@@H]1c1ccc(C#N)cc1`, the pEC50 in assay [1] was 6.39. For `CC(C)S(=O)(=O)N[C@H]1CCC[C@H]1c1ccc(I)cc1`, the Potentiation in assay [2] amounted to 34%. As to `CC(C)S(=O)(=O)N[C@@H]1CCC[C@@H]1c1ccc(I)cc1` (racemic), the pEC50 in assay [1] is 7.34. As to `CC(C)S(=O)(=O)N[C@H]1CCC[C@@H]1c1ccccc1` (racemic), the Potentiation in assay [2] was 70%. The same measure, in the same setting: in the case of `CC(C)S(=O)(=O)N[C@@H]1CCC[C@@H]1c1ccc(F)cc1` (racemic) it was 57%; in that of `CC(C)S(=O)(=O)N[C@@H]1CCC[C@@H]1c1ccccc1` (racemic), 48%. For the compound `CC(C)S(=O)(=O)N[C@@H]1CCC[C@@H]1c1cc(F)cc(F)c1` (racemic), in assay [1], the pEC50 is 6.55.

`CC(C)S(=O)(=O)N[C@@H]1CCC[C@@H]1c1ccc([N+](=O)[O-])cc1` (racemic): in assay [1], the pEC50 was 6.72. With `CC(C)S(=O)(=O)N[C@@H]1CCC[C@@H]1c1ccc(Br)cc1`, in assay [1], the pEC50 was 7.17.

These data come from ChEMBL document CHEMBL1135411, “Design and synthesis of a novel series of 1,2-disubstituted cyclopentanes as small, potent potentiators of 2-amino-3-(3-hydroxy-5-methyl-isoxazol-4-yl)propanoic acid (AMPA) receptors” (J Med Chem, 2002).
